# Measurements as given in ChEMBL document CHEMBL1132237, “Fluorination of 3-(3-(piperidin-1-yl)propyl)indoles and 3-(3-(piperazin-1-yl)propyl)indoles gives selective human 5-HT1D receptor ligands with improved pharmacokinetic profiles” (J Med Chem, 1999).
# Experiments:
# [1] = target: T1, 5-hydroxytryptamine receptor 1B (Homo sapiens, UniProt P28222); assay: Displacement of specific [3H]5-HT binding to cloned human 5-hydroxytryptamine 1B receptor expressed in CHO cells; assay type: cell-based
# Method in brief: (§1)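 Radioligand binding to human 5-HT1D and 5-HT1B receptors stably expressed in CHO cells. Radioligand was used at approximately its KD for each receptor. IC50 values are the logarithmic mean of 2–5 independent determinations, each run in duplicate. Maximum variance from the mean of log(IC50) was 4%. Selectivity is IC50(1B)/IC50(1D).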
# [2] = target: T2, 5-hydroxytryptamine receptor 1D (Homo sapiens, UniProt P28221); assay: Displacement of specific [3H]5-HT binding to cloned human 5-hydroxytryptamine 1D receptor expressed in CHO cells; assay type: cell-based; method in brief: as §1
# [3] = target: Serotonin 1 receptors; 5-HT1B & 5-HT1D (Homo sapiens) (UniProt P28222+P28221); assay: Selectivity towards 5-HT1D and to that of 5-HT1B in CHO cells; assay type: cell-based; method in brief: as §1
# [4] = target: T1, 5-hydroxytryptamine receptor 1B; assay: Agonist-induced [35S]GTP-gamma-S, binding in CHO cells stably transfected with human 5-hydroxytryptamine 1B receptor; assay type: functional, cell-based
# Method in brief: (§2)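 [35S]GTPγS binding stimulated by agonist, measured in CHO cells stably transfected with the human 5-HT1D or 5-HT1B receptor. EC50 values are the logarithmic mean of 2–3 independent determinations. Maximum variance of individual log(EC50) values from the mean was 4%.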
# [5] = target: T2, 5-hydroxytryptamine receptor 1D; assay: Agonist-induced [35S]GTP-gamma-S, binding in CHO cells stably transfected with human 5-hydroxytryptamine 1D receptor; assay type: functional, cell-based; method in brief: as §2
# [6] = pKa value by potentiometric method; assay type: physicochemical
# Method in brief: (§3)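 Potentiometric titration in MeOH–H2O cosolvent with ionic strength set by 0.15 M KCl. Three titrations at different water/cosolvent ratios gave psKa values. Aqueous pKa was obtained by Yasuda–Shedlovsky extrapolation to 100% water, plotting psKa + log[H2O] against 1/ε.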
# [7] = target: T2, 5-hydroxytryptamine receptor 1D; assay: Efficacy was evaluated relative to human 5-hydroxytryptamine 1D receptor using [35S]GTP-gamma-S, as radioligand; assay type: functional
# [8] = target: T1, 5-hydroxytryptamine receptor 1B; assay: Efficacy was evaluated relative to human 5-HT1B receptor using [35S]GTP-gamma-S, as radioligand; assay type: functional
# Rattus norvegicus [9] = assay: Oral absorption study in rat plasma obtained from cardiac blood samples after 0.5 hours of administration of 3 mg/kg orally; assay type: functional, organism-based; set-up: dose 3 mg/kg
# Method in brief: (§4)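 Male Sprague–Dawley rats, fasted overnight and with no surgery, received 3 mg/kg orally as a 0.6 mg/mL solution in PEG 400:5 mM HCl (25:75 v/v). Terminal blood was taken from the heart and hepatic portal vein under isoflurane at 0.5 and 2 h, three rats per time point. Plasma drug was measured by electrospray mass spectrometry. Values are mean ± SEM.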
# Rattus norvegicus [10] = assay: Oral absorption study in rat plasma obtained from hepatic portal vein after 0.5 hours of administration of 3 mg/kg orally; assay type: functional, organism-based; set-up: dose 3 mg/kg; method in brief: as §4
# Rattus norvegicus [11] = assay: Oral absorption study in rat plasma obtained from cardiac blood samples after 2 hours of administration of 3 mg/kg orally; assay type: functional, organism-based; set-up: dose 3 mg/kg; method in brief: as §4
# Rattus norvegicus [12] = assay: Oral absorption study in rat plasma obtained from hepatic portal vein after 2 hours of administration of 3 mg/kg orally; assay type: functional, organism-based; set-up: dose 3 mg/kg; method in brief: as §4
# [13] = pKa value by potentiometric; assay type: physicochemical; method in brief: as §3
# T2 sequence (P28221 whole entry): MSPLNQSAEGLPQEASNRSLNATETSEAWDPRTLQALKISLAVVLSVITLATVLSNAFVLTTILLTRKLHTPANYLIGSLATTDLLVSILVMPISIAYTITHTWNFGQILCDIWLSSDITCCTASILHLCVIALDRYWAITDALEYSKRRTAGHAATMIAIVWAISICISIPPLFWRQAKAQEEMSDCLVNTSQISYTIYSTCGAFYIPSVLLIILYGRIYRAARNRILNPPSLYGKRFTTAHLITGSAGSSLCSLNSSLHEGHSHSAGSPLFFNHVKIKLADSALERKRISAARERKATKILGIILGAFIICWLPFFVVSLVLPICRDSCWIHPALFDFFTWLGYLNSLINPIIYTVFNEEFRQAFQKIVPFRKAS
# T1 sequence (P28222 whole entry): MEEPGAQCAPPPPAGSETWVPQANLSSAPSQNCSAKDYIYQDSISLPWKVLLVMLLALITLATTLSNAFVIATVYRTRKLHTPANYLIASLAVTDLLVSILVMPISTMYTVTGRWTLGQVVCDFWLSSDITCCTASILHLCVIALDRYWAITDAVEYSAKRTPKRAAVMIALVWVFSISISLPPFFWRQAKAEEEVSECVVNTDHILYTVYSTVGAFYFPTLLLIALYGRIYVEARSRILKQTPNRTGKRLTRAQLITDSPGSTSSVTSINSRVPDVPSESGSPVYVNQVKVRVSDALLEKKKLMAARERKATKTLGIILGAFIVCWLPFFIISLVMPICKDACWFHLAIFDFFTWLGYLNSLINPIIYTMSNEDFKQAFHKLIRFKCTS
Compound,IC50 [1],IC50 [2],Selectivity [3],also measured
CC(CN1CCN(CC(F)Cc2c[nH]c3ccc(-n4cnnc4)cc23)CC1)c1ccccc1F (stereo unspecified),380 nM,1 nM,380,
FC(F)(Cc1c[nH]c2ccc(-n3cnnc3)cc12)CN1CCC(Cc2ccccc2)CC1,1300 nM,78 nM,17,pKa [6]: 6.7
CN(Cc1ccccc1C(F)(F)F)[C@H]1CCN(CCCc2c[nH]c3ccc(-n4cnnc4)cc23)C[C@@H]1F,220 nM,13 nM,17,pKa [6]: 6.9
Fc1cccc(CCN2CCN(C[C@@H](F)Cc3c[nH]c4ccc(-n5cnnc5)cc34)CC2)c1,680 nM,5.8 nM,117,
CN(Cc1ccccc1C(F)(F)F)[C@H]1CCN(CCCc2c[nH]c3ccc(-n4cnnc4)cc23)C[C@H]1F,220 nM,9.3 nM,24,pKa [6]: 7.7
c1ccc(CN2CCN(CCCc3c[nH]c4ccc(-n5cnnc5)cc34)CC2)cc1,,0.14 nM,79,Plasma concentration (Rattus norvegicus [9]): 42 ng/mL; Plasma concentration (Rattus norvegicus [10]): 168 ng/mL; pKa [13]: 8.2
FC1(CCc2ccccc2)CCN(CCCc2c[nH]c3ccc(-n4cnnc4)cc23)CC1,49 nM,2 nM,25,
Fc1ccccc1CCC1(F)CCN(CCCc2c[nH]c3ccc(-n4cnnc4)cc23)CC1,16 nM,0.8 nM,20,
CC(CN1CCN(CC(F)Cc2c[nH]c3ccc(-n4cnnc4)cc23)CC1)c1ccc(F)cc1 (stereo unspecified),310 nM,1 nM,310,Efficacy [7]: 106%; EC50 [4]: 1700 nM; Efficacy [8]: 79%; EC50 [5]: 1.6 nM
Fc1cccc(CCC2(F)CCN(CCCc3c[nH]c4ccc(-n5cnnc5)cc34)CC2)c1,22 nM,0.7 nM,31,EC50 [4]: 440 nM; Efficacy [8]: 88%; EC50 [5]: 5 nM
FC(Cc1c[nH]c2ccc(-n3cnnc3)cc12)CN1CCN(CCc2ccccc2)CC1 (stereo unspecified),930 nM,6.8 nM,137,
Fc1ccccc1CC1(F)CCN(CCCc2c[nH]c3ccc(-n4cnnc4)cc23)CC1,3.1 nM,0.1 nM,,
CN(Cc1ccccc1)C1CCN(CC(F)(F)Cc2c[nH]c3ccc(-n4cnnc4)cc23)CC1,2100 nM,35 nM,60,
FC1(Cc2ccccc2C(F)(F)F)CCN(CCCc2c[nH]c3ccc(-n4cnnc4)cc23)CC1,14 nM,0.3 nM,47,Efficacy [7]: 61%; EC50 [4]: 290 nM; Efficacy [8]: 91%; EC50 [5]: 0.2 nM
CC(CN1CCN(CC(F)(F)Cc2c[nH]c3ccc(-n4cnnc4)cc23)CC1)c1ccc(F)cc1 (stereo unspecified),1000 nM,1.8 nM,556,
Fc1cccc(CCN2CCN(CC(F)Cc3c[nH]c4ccc(-n5cnnc5)cc34)CC2)c1 (stereo in doubt; 28) [listing 1 of 2 here],1000 nM,5.1 nM,,
CC(CN1CCN(CC(F)Cc2c[nH]c3ccc(-n4cnnc4)cc23)CC1)c1cccc(F)c1 (stereo unspecified),280 nM,0.9 nM,311,Efficacy [7]: 112%; EC50 [4]: 1500 nM; Efficacy [8]: 87%; EC50 [5]: 1.9 nM
CN(Cc1ccccc1)C1CCN(CC(F)Cc2c[nH]c3ccc(-n4cnnc4)cc23)CC1 (stereo unspecified),1200 nM,,22,Plasma concentration (Rattus norvegicus [9]): 2 ng/mL; Plasma concentration (Rattus norvegicus [10]): 57 ng/mL; pKa [6]: 8.5; Plasma concentration (Rattus norvegicus [11]): 10 ng/mL; EC50 [4]: 10300 nM; Efficacy [8]: 59%; Plasma concentration (Rattus norvegicus [12]): 217 ng/mL
Fc1ccccc1CCN1CCN(CC(F)Cc2c[nH]c3ccc(-n4cnnc4)cc23)CC1 (stereo unspecified),520 nM,4.7 nM,111,
OC(Cc1c[nH]c2ccc(-n3cnnc3)cc12)CN1CCN(Cc2ccccc2)CC1 (stereo unspecified),360 nM,1.8 nM,200,
Fc1ccc(CCC2(F)CCN(CCCc3c[nH]c4ccc(-n5cnnc5)cc34)CC2)cc1,25 nM,1 nM,25,
FC1(Cc2ccccc2)CCN(CCCc2c[nH]c3ccc(-n4cnnc4)cc23)CC1,15 nM,0.9 nM,17,Plasma concentration (Rattus norvegicus [9]): 52 ng/mL; Plasma concentration (Rattus norvegicus [10]): 570 ng/mL; pKa [6]: 8.8; Plasma concentration (Rattus norvegicus [11]): 35 ng/mL; EC50 [4]: 66 nM; Efficacy [8]: 67%; Plasma concentration (Rattus norvegicus [12]): 273 ng/mL; EC50 [5]: 0.4 nM
F[C@H]1CN(CCCc2c[nH]c3ccc(-n4cnnc4)cc23)CC[C@@H]1NCc1ccccc1C(F)(F)F,170 nM,5 nM,34,
F[C@@H]1CN(CCCc2c[nH]c3ccc(-n4cnnc4)cc23)CC[C@@H]1NCc1ccccc1C(F)(F)F,300 nM,13 nM,23,
Fc1ccc(CCN2CCN(CC(F)Cc3c[nH]c4ccc(-n5cnnc5)cc34)CC2)cc1 (stereo unspecified),540 nM,5.5 nM,98,

# Further lines, with some results ahead:
IC50 [1],IC50 [2],Selectivity [3],Compound,also measured
5800 nM,56 nM,104,FC(F)(Cc1c[nH]c2ccc(-n3cnnc3)cc12)CN1CCC(CCc2ccccc2)CC1,
1200 nM,3.5 nM,,Fc1cccc(CCN2CCN(CC(F)Cc3c[nH]c4ccc(-n5cnnc5)cc34)CC2)c1 (stereo in doubt; 25) [listing 1 of 2 here],EC50 [4]: 810 nM; EC50 [5]: 3.8 nM
1800 nM,6.2 nM,290,CC(CN1CCN(CC(F)(F)Cc2c[nH]c3ccc(-n4cnnc4)cc23)CC1)c1ccccc1 (stereo unspecified),Efficacy [7]: 123%; EC50 [4]: 5100 nM; Efficacy [8]: 53%; EC50 [5]: 16 nM
220 nM,12 nM,18,CN(Cc1ccccc1)[C@H]1CCN(CCCc2c[nH]c3ccc(-n4cnnc4)cc23)C[C@H]1F,Plasma concentration (Rattus norvegicus [9]): 2 ng/mL; Plasma concentration (Rattus norvegicus [10]): 216 ng/mL; pKa [6]: 8; Plasma concentration (Rattus norvegicus [11]): 3 ng/mL; Plasma concentration (Rattus norvegicus [12]): 136 ng/mL
5.3 nM,0.4 nM,13,Fc1cccc(CC2(F)CCN(CCCc3c[nH]c4ccc(-n5cnnc5)cc34)CC2)c1,
7200 nM,280 nM,26,FC(F)(Cc1c[nH]c2ccc(-n3cnnc3)cc12)CN1CCC(COc2ccccc2)CC1,
3000 nM,30 nM,100,FC(Cc1c[nH]c2ccc(-n3cnnc3)cc12)CN1CCC(OCc2ccccc2)CC1 (stereo unspecified),
28 nM,0.6 nM,47,CC(CC1(F)CCN(CCCc2c[nH]c3ccc(-n4cnnc4)cc23)CC1)c1ccccc1 (stereo unspecified),Efficacy [7]: 86%; EC50 [4]: 510 nM; Efficacy [8]: 85%; EC50 [5]: 2.6 nM
,,343,Fc1cccc(CCN2CCN(CC(F)Cc3c[nH]c4ccc(-n5cnnc5)cc34)CC2)c1 (stereo in doubt; 25) [listing 2 of 2 here],Efficacy [8]: 25%
13 nM,2.1 nM,6,CN(Cc1ccccc1)[C@H]1CCN(CCCc2c[nH]c3ccc(-n4cnnc4)cc23)C[C@@H]1F,
,,196,Fc1cccc(CCN2CCN(CC(F)Cc3c[nH]c4ccc(-n5cnnc5)cc34)CC2)c1 (stereo in doubt; 28) [listing 2 of 2 here],
